In the RNAGym collection of RNA variant scans (doi:10.1126/science.aae0568):
Variants at the floor of the assay were thinned out.

B1: tRNA (parent)
chain: GUUCCGUUGGCGUAAUGGUAACGCGUCUCCCUCCUAAGGAGAAGACUGCGGGUUCGAGUCCCGUACGGAACG

Variants of: B1
Assay: yeast fitness relative to wild type (ratio to wild type); higher = fitter; tRNA-Arg(CCU), competitive growth, 37 C, YPD
Procedure, shortened: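 Start and end populations of a pooled competition were compared by 100-nucleotide paired-end sequencing of gene amplicons. The Saccharomyces cerevisiae strains carried tRNA-Arg(CCU) gene variants at the native genomic locus, synthesised with a 3% per-site mutation rate at 69 sites, and competed in YPD at 37°C for 24 hours in six parallel replicates. Darwinian fitness relative to wild type was based on the change in genotype frequencies. Genotypes required ≥ 100 starting reads, and estimates < 0.5 were set to 0.5.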

Row | Variant | yeast fitness
1 | A21G A43U | 0.963
2 | A21G C49G G56C | ≤ 0.5
3 | A21U A40C A42U C49U G50C C66U | 0.578
4 | C22A A42U G44A C62U | ≤ 0.5
5 | A21U C49U | 0.781
6 | A21U C22U G51C G52A U59G | ≤ 0.5
7 | A21G C22A C62U C66A | ≤ 0.5
8 | A21U G25C A37G A43G A65G | ≤ 0.5
9 | A21G C61G C66G | ≤ 0.5
10 | A21U A36C C60G A65C | 0.575
11 | A21G C30A | 1
12 | A21G C34U G63U | ≤ 0.5
13 | A21G G44C | 0.963
14 | C22A A45U G63A | 0.558
15 | A21U A37G G50C G56C | ≤ 0.5
16 | C22A C24A U26C C60G C61U | ≤ 0.5
17 | A21U C24G U54G C55G C62U | ≤ 0.5
18 | A21G G39C C46G | 0.627
19 | A21U C27A G50C G52C | ≤ 0.5
20 | A21G C27G C29A G50A | ≤ 0.5
21 | A21U A36C C49A C62U A65U | ≤ 0.5
22 | A21G G23A C27U | 0.75
23 | A21U U54G | ≤ 0.5
24 | A21U C30U A65G C66G | 0.638

Row | Variant | yeast fitness
25 | A21G G25A | 1.12
26 | A21U C49U U54A U64C | ≤ 0.5
27 | A21U G23C C49U | ≤ 0.5
28 | A21U G25A | 0.757
29 | A21U C27G C30G | ≤ 0.5
30 | C22A A37C A65G | 0.691
31 | A21U C61U | 0.709
32 | A21U C29A U35A A43U C62U G68C | ≤ 0.5
33 | A21G G23A C31U G63C U64A C66G | ≤ 0.5
34 | A21U A57C G58A A70C | ≤ 0.5
35 | A21U A42G C49U | ≤ 0.5
36 | A21G C49U A65C | 0.747
37 | A21G C33G A40G | 0.562
38 | A21U G56C G63A U64C G67C A69U | ≤ 0.5
39 | A21G U28A A42C A57G C66A | 0.6
40 | A21G C22G U53C C55G | 0.698
41 | A21G C27U G56C | 0.57
42 | A21G U32A | 0.661
43 | A21G U32G | 0.576
44 | C22A C27G G41A | 0.614
45 | A21U C60U G67U | ≤ 0.5
46 | C22A | 1
47 | A21U C66U | 0.78
48 | A21G C22A C29A C61U | ≤ 0.5

Row | Variant | yeast fitness
49 | A21G C34G C55G | ≤ 0.5
50 | A21U C31G A45C | ≤ 0.5
51 | A21G C22U A37U A45G C46G C55A | ≤ 0.5
52 | A21G U32A U47A | 0.556
53 | A21U C49A C62G G68U | 0.626
54 | A21U G25A C60U G68U | ≤ 0.5
55 | A21G G25A G48C C62A | ≤ 0.5
56 | A21U U26C A45G | ≤ 0.5
57 | A21G G58C U59C G63A | 0.701
58 | A21U C29U | 0.588
59 | A21U C29G | 0.561
60 | C22A C24U | 0.74
61 | A21G C22A A40U | ≤ 0.5
62 | A21G C24U | 0.989
63 | A21U A57U | 0.61
64 | A21G C22U G63A | 0.572
65 | A21U G39A C66U | 0.55
66 | A21U A42G G50C U59C | ≤ 0.5
67 | A21U C55A | ≤ 0.5
68 | A21G C34G A42U | ≤ 0.5
69 | A21U U53A C66U | ≤ 0.5
70 | A21U U32A A70G | ≤ 0.5
71 | A21U A40C A42U A43G C49U G50C C66U | ≤ 0.5
72 | A21G C24G C31A G44A | 0.571

Row | Variant | yeast fitness
73 | C22A C27G A36G | ≤ 0.5
74 | A21U C31A G39C C62G | ≤ 0.5
75 | A21G G56C C62A | ≤ 0.5
76 | A21G U32C C34G | ≤ 0.5
77 | A21G C24A A69U A70G | ≤ 0.5
78 | A21G G44A A69C | ≤ 0.5
79 | A21G C33A C55A A65C A70C | ≤ 0.5
80 | A21U C34A G50C | 0.535
81 | A21U G68C | 0.687
82 | A21U G23C | 0.579
83 | A21U C30A A70G | 0.756
84 | A21U C30U | 0.646
85 | A21U G67A | 0.818
86 | A21U C22U U32A G52C | ≤ 0.5
87 | A21U A57U C60A G68C | ≤ 0.5
88 | A21G C49A U54C A65G | ≤ 0.5
89 | A21U A36U G58A | ≤ 0.5
90 | A21U A65G A70C | 0.56
91 | A21U C24A A45U | ≤ 0.5
92 | A21G U64A | 0.877
93 | A21U U35C G44A G48C C55G A69U | ≤ 0.5
94 | A21G G39A U54C A70C | ≤ 0.5
95 | A21U A43G C62A | ≤ 0.5
96 | A21U U32C A36G A37U U53G | ≤ 0.5

Row | Variant | yeast fitness
97 | A21U A42C C62G | ≤ 0.5
98 | A21U U47G G67A A69G | ≤ 0.5
99 | A21G A57U A70U | 0.582
100 | A21G C22U C30G G51A A69U | 0.551
101 | A21U G38C G44C C62A | ≤ 0.5
102 | A21G G39A | 0.809
103 | A21U G25A G51A C60A | ≤ 0.5
104 | C22A A37U | 0.578
105 | A21U C27G C33U C34A | ≤ 0.5
106 | A21U C22U C66U A69U | ≤ 0.5
107 | A21U C33A | 0.578
108 | A21G A57G C66G | 0.599
109 | A21G C27G G63A | ≤ 0.5
110 | A21U G52A G58A | ≤ 0.5
111 | A21G C22U C46U G56C | ≤ 0.5
112 | A21G C31U | 0.872
113 | A21U C27G A36U G39C | ≤ 0.5
114 | C22A A45C U47C U54G | ≤ 0.5
115 | A21U C31G A42G U53A G68A | ≤ 0.5
116 | A21U G67C A69U | ≤ 0.5
117 | A21U G50C C66G | ≤ 0.5
118 | C22A A57G C60A | ≤ 0.5
119 | A21G U26C A40U C49U | ≤ 0.5
120 | A21U A36G C49A | ≤ 0.5

Row | Variant | yeast fitness
121 | A21G U32C G51C C61A | 0.508
122 | A21U U26A C27G C30G A36U G38C C46U C49G A65U | ≤ 0.5
123 | A21G G48A | 0.92
124 | A21G G48C | 1.01
125 | A21G C27U C61G A65U | ≤ 0.5
126 | C22A C24G A45C | 0.564
127 | A21G A57C | 0.709
128 | A21G C33G C34G U47A G50A | ≤ 0.5
129 | A21G C61G G67A | ≤ 0.5
130 | A21G C49A C62U | 0.544
131 | A21G C34U A65C | ≤ 0.5
132 | A21U C22U C30G U59G A65U | ≤ 0.5
133 | C22A A69U A70C | 0.685
134 | A21G C49U U53C C61G | ≤ 0.5
135 | A21U C22G A69U | 0.613
136 | A21U U26A | 0.722
137 | A21G U35G A37G A42G | ≤ 0.5
138 | A21U C27U G44A | ≤ 0.5
139 | A21U C27G U28C C30U U53G C61A | 0.78
140 | A21G C30A C31U A57G A65U A69U | ≤ 0.5
141 | A21U C33G A42G G44A U64C | 0.558
142 | A21G C22G G25A G63A | ≤ 0.5
143 | C22A C24U A36U | ≤ 0.5
144 | C22A A43C G56A | 0.853

Row | Variant | yeast fitness
145 | A21U G41A A57C | ≤ 0.5
146 | A21U C31G | 0.842
147 | C22A C27A G52C G63A | ≤ 0.5
148 | C22A C24A U26C C66U | ≤ 0.5
149 | A21U U32C A36G A37U | ≤ 0.5
150 | A21U A70C | 0.701
151 | A21G U35C A36U A40U C55U A57C | ≤ 0.5
152 | A21G C60G A70C | 0.579
153 | A21G G67C | 0.865
154 | A21G G67A | 0.956
155 | A21U C29A C30U C62G U64A | ≤ 0.5
156 | A21G G41A C60U | 0.574
157 | A21G A43U G58C U59C | 0.67
158 | A21U C33U G50A | 0.621
159 | A21G A45G C46G A70U | ≤ 0.5
160 | A21G G63U | 0.752
161 | A21U A40U A45U | 0.625
162 | A21U C30U C46U A69U | ≤ 0.5
163 | A21U C30U A42C C55U | ≤ 0.5
164 | A21U A65C | 0.793
165 | A21G G23C C31U C34G A43G A45C G67C | ≤ 0.5
166 | C22A A69C | 0.874
167 | A21U A36C G38C G58C A69C | ≤ 0.5
